Where a SMILES comes first, the peptide text is derived from it. The star is where a group is joined. Acetyl(thymin-1-yl) = Cc1cn(CC(=O)*)c(=O)[nH]c1=O; Adenin9ylacetyl = Nc1ncnc2c1ncn2CC(=O)*
Experiments:
PC12 cells = test: Biocompatibility; type: cell-based; settings: 7 days incubation (Figures S10, S11 and S12)
Outline: (§1)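 Nucleopeptides were tested singly and as two-component heterodimer mixtures. HeLa cells (24 h doubling time) were incubated for 3 days, and PC12 cells (92 h doubling time) for 7 days. Viability was then assessed as a measure of biocompatibility.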

HeLa cells = test: Biocompatibility; type: cell-based; settings: 3 days incubation, single nucleopeptide (Figures S11 and S12)
Outline: as §1

proteinase K = proteinase K (Parengyodontium album, UniProt P06873); test: Proteolytic stability on incubation with proteinase K; type: in vitro ADME; settings: single component, 0.2 mg/mL in HEPES buffer pH 7.4; proteinase K 3.2 U/mL; 24 h at 37 °C (Figure 3A; KTTPV Figure S9)
Chain of proteinase K (P06873 106-384, species assumed): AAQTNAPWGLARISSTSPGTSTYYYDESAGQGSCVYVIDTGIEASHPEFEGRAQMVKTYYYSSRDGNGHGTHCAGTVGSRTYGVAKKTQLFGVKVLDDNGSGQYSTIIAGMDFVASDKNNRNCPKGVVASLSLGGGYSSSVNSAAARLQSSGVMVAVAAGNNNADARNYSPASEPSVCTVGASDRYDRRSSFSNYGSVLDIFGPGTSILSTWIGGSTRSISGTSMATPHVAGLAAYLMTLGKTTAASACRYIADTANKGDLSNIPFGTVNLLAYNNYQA

## Cc1cn(CC(=O)N[C@@H](CCCCN)C(=O)N[C@H](C(=O)N[C@H](C(=O)N2CCC[C@H]2C(=O)N[C@H](C(=O)O)C(C)C)[C@@H](C)O)[C@@H](C)O)c(=O)[nH]c1=O [compound 1] ({Acetyl(thymin-1-yl)}-KTTPV-OH; N-terminus and C-terminus assumed)
PC12 cells
  Toxicity / inhibition of proliferation of PC12 cells: no toxicity
HeLa cells
  Toxicity to HeLa cells: no toxicity

## CC(C)[C@H](NC(=O)[C@@H]1CCCN1C(=O)[C@@H](NC(=O)[C@@H](NC(=O)[C@H](CCCCN)NC(=O)Cn1cnc2c(N)ncnc21)[C@@H](C)O)[C@@H](C)O)C(=O)O [compound 2] (Adenin9ylacetyl-KTTPV-OH; N-terminus and C-terminus assumed)
PC12 cells
  Toxicity / inhibition of proliferation of PC12 cells: no toxicity
HeLa cells
  Toxicity to HeLa cells: no toxicity

## LGFNI [compound 3]
Proteinase K
  Compound remained after incubating with proteinase K: hydrolyzes completely
PC12 cells
  Toxicity / inhibition of proliferation of PC12 cells: no toxicity
HeLa cells
  Toxicity to HeLa cells: no toxicity

— PMC4535690 (Angewandte Chemie (International ed. in English), 2015)
